Data published in ChEMBL document CHEMBL5724801, “EUbOPEN Chemogenomics Library - Multiplex” (2024).
Where “and” joins values, the source holds several entries; their conditions need not be identical. Equal entries are not always repeated.

Tested on: U2OS
Assay: Multiplex assay against U2OS
Format: toxicity, cell-based
Conditions: human
Summary of the method: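 Per cents of healthy-nucleus cells form the tubulin, mitochondrial-mass and membrane-permeability phenotype values. Live cells were stained at seeding with Hoechst33342, BioTracker Green Microtubule Cytoskeleton Dye, MitoTracker Red and Annexin V Alexa Fluor 680. After compound addition they were imaged on a CQ1 microscope at 37°C and 5% CO2, and CellPathfinder machine-learning gating split them into Hoechst high-intensity objects or normal cells, normal cells into healthy, pyknosed or fragmented nuclei, and pyknosed cells into mitotic or apoptotic.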

[1] = 12 h, 1 µM, compound concentration 1 uM
[2] = 12 h, 10 µM, compound concentration 10 uM
[3] = 24 h, 1 µM, compound concentration 1 uM
[4] = 24 h, 10 µM, compound concentration 10 uM
[5] = 48 h, 1 µM, compound concentration 1 uM
[6] = 48 h, 10 µM, compound concentration 10 uM

COc1ccc(CC(=O)NC(N/C(=N/C#N)Nc2cccc3ncccc23)C(C)(C)C)cc1OC (stereo not drawn)
Population Apoptotic (%) [1]: 40.91% and 47.06% | Population Fragmented Nuclei (%) [1]: 2.4% and 0.62% | Population Healthy Nuclei (%) [1]: 91.73% and 88.89% | Population Hoechst High Intensity Objects (%) [1]: 0% | Population Membrane Permeable-Phenotype (%) [1]: 1.16% and 5.56% | Population Mitochondria Different-Phenotype (%) [1]: 0.87% and 4.86% | Population Mitotic Cells (%) [1]: 59.09% and 52.94% | Population Normal (%) [1]: 100% | Population Pyknosed Nuclei (%) [1]: 5.87% and 10.49% | Population Tubulin-Different-Phenotype (%) [1]: 0.87% and 0.69% | Total Cell Count [1]: 375 and 162 | Population Apoptotic (%) [2]: 51.35% and 40% | Population Fragmented Nuclei (%) [2]: 1.67% and 2.27% | Population Healthy Nuclei (%) [2]: 88.02% and 82.58% | Population Hoechst High Intensity Objects (%) [2]: 0% | Population Membrane Permeable-Phenotype (%) [2]: 1.27% and 3.67% | Population Mitochondria Different-Phenotype (%) [2]: 0.63% and 8.26% | Population Mitotic Cells (%) [2]: 48.65% and 60% | Population Normal (%) [2]: 100% | Population Pyknosed Nuclei (%) [2]: 10.31% and 15.15% | Population Tubulin-Different-Phenotype (%) [2]: 1.58% and 0.92% | Total Cell Count [2]: 359 and 132 | Population Apoptotic (%) [3]: 33.33% and 61.54% | Population Fragmented Nuclei (%) [3]: 1.96% and 2.31% | Population Healthy Nuclei (%) [3]: 85.66% and 85.65% | Population Hoechst High Intensity Objects (%) [3]: 0% | Population Membrane Permeable-Phenotype (%) [3]: 1.15% and 3.78% | Population Mitochondria Different-Phenotype (%) [3]: 0.46% and 6.49% | Population Mitotic Cells (%) [3]: 66.67% and 38.46% | Population Normal (%) [3]: 100% | Population Pyknosed Nuclei (%) [3]: 12.38% and 12.04% | Population Tubulin-Different-Phenotype (%) [3]: 0.92% and 0% | Total Cell Count [3]: 509 and 216 | Population Apoptotic (%) [4]: 35.56% and 50% | Population Fragmented Nuclei (%) [4]: 1.44% and 1.79% | Population Healthy Nuclei (%) [4]: 89.32% and 87.5% | Population Hoechst High Intensity Objects (%) [4]: 0% | Population Membrane Permeable-Phenotype (%) [4]: 1.61% and 2.04% | Population Mitochondria Different-Phenotype (%) [4]: 0.46% and 4.08% | Population Mitotic Cells (%) [4]: 64.44% and 50% | Population Normal (%) [4]: 100% | Population Pyknosed Nuclei (%) [4]: 9.24% and 10.71% | Population Tubulin-Different-Phenotype (%) [4]: 2.07% and 0.68% | Total Cell Count [4]: 487 and 168 | Population Apoptotic (%) [5]: 60.47% and 47.73% | Population Fragmented Nuclei (%) [5]: 1.92% and 2.62% | Population Healthy Nuclei (%) [5]: 88.91% and 85.86% | Population Hoechst High Intensity Objects (%) [5]: 0% | Population Membrane Permeable-Phenotype (%) [5]: 0.36% and 2.13% | Population Mitochondria Different-Phenotype (%) [5]: 0.36% and 2.74% | Population Mitotic Cells (%) [5]: 39.53% and 52.27% | Population Normal (%) [5]: 100% | Population Pyknosed Nuclei (%) [5]: 9.17% and 11.52% | Population Tubulin-Different-Phenotype (%) [5]: 0.96% and 0.61% | Total Cell Count [5]: 938 and 382 | Population Apoptotic (%) [6]: 53.62% and 57.5% | Population Fragmented Nuclei (%) [6]: 3.32% and 2.81% | Population Healthy Nuclei (%) [6]: 89.53% and 83.16% | Population Hoechst High Intensity Objects (%) [6]: 0% | Population Membrane Permeable-Phenotype (%) [6]: 0.93% and 3.38% | Population Mitochondria Different-Phenotype (%) [6]: 0.35% and 2.53% | Population Mitotic Cells (%) [6]: 46.38% and 42.5% | Population Normal (%) [6]: 100% | Population Pyknosed Nuclei (%) [6]: 7.15% and 14.04% | Population Tubulin-Different-Phenotype (%) [6]: 1.62% and 0.84%

Cc1c(C(=O)NCCCN(C)C)sc2ncnc(Nc3ccc(F)cc3OC(C)CF)c12 (stereo not drawn)
Population Apoptotic (%) [1]: 44.9% and 30.77% | Population Fragmented Nuclei (%) [1]: 1.42% and 2.65% | Population Healthy Nuclei (%) [1]: 84.66% and 80.13% | Population Hoechst High Intensity Objects (%) [1]: 0% | Population Membrane Permeable-Phenotype (%) [1]: 0.67% and 4.13% | Population Mitochondria Different-Phenotype (%) [1]: 0% and 15.7% | Population Mitotic Cells (%) [1]: 55.1% and 69.23% | Population Normal (%) [1]: 100% | Population Pyknosed Nuclei (%) [1]: 13.92% and 17.22% | Population Tubulin-Different-Phenotype (%) [1]: 2.68% and 0% | Total Cell Count [1]: 352 and 151 | Population Apoptotic (%) [2]: 33.33% and 29.55% | Population Fragmented Nuclei (%) [2]: 6.74% and 4.73% | Population Healthy Nuclei (%) [2]: 69.66% and 65.54% | Population Hoechst High Intensity Objects (%) [2]: 0% | Population Membrane Permeable-Phenotype (%) [2]: 10.97% and 18.56% | Population Mitotic Cells (%) [2]: 66.67% and 70.45% | Population Normal (%) [2]: 100% | Population Pyknosed Nuclei (%) [2]: 23.6% and 29.73% | Population Tubulin-Different-Phenotype (%) [2]: 31.61% and 29.9% | Population Apoptotic (%) [3]: 56% and 51.85% | Population Fragmented Nuclei (%) [3]: 3.61% and 5.17% | Population Healthy Nuclei (%) [3]: 85.77% and 79.31% | Population Hoechst High Intensity Objects (%) [3]: 0% | Population Membrane Permeable-Phenotype (%) [3]: 1.49% and 4.35% | Population Mitotic Cells (%) [3]: 44% and 48.15% | Population Normal (%) [3]: 100% | Population Pyknosed Nuclei (%) [3]: 10.62% and 15.52% | Population Tubulin-Different-Phenotype (%) [3]: 1.98% and 0% | Total Cell Count [3]: 471 and 174 | Population Apoptotic (%) [4]: 35% and 38.46% | Population Fragmented Nuclei (%) [4]: 3.34% and 4.57% | Population Healthy Nuclei (%) [4]: 63.26% and 58.29% | Population Hoechst High Intensity Objects (%) [4]: 0% | Population Membrane Permeable-Phenotype (%) [4]: 3.96% and 12.75% | Population Mitotic Cells (%) [4]: 65% and 61.54% | Population Normal (%) [4]: 100% | Population Pyknosed Nuclei (%) [4]: 33.4% and 37.14% | Population Tubulin-Different-Phenotype (%) [4]: 59.08% and 40.2% | Total Cell Count [4]: 479 and 175 | Population Apoptotic (%) [5]: 48.89% and 51.28% | Population Fragmented Nuclei (%) [5]: 4.16% and 5.07% | Population Healthy Nuclei (%) [5]: 85.73% and 80.8% | Population Hoechst High Intensity Objects (%) [5]: 0% | Population Membrane Permeable-Phenotype (%) [5]: 1.31% and 1.35% | Population Mitochondria Different-Phenotype (%) [5]: 0.13% and 8.52% | Population Mitotic Cells (%) [5]: 51.11% and 48.72% | Population Normal (%) [5]: 100% | Population Pyknosed Nuclei (%) [5]: 10.11% and 14.13% | Population Tubulin-Different-Phenotype (%) [5]: 2.1% and 0.45% | Population Apoptotic (%) [6]: 53.75% and 63.55% | Population Fragmented Nuclei (%) [6]: 4.47% and 3.47% | Population Healthy Nuclei (%) [6]: 48.42% and 34.68% | Population Hoechst High Intensity Objects (%) [6]: 0.19% and 1.14% | Population Membrane Permeable-Phenotype (%) [6]: 12.31% and 18.33% | Population Mitotic Cells (%) [6]: 46.25% and 36.45% | Population Normal (%) [6]: 99.81% and 98.86% | Population Pyknosed Nuclei (%) [6]: 47.11% and 61.85% | Population Tubulin-Different-Phenotype (%) [6]: 44.62% and 53.33%

Cc1c(-c2cc(-c3ccccc3Cl)no2)cnn1C1CCNCC1.Cl
Population Apoptotic (%) [1]: 35.85% and 50% | Population Fragmented Nuclei (%) [1]: 2.99% and 1.04% | Population Healthy Nuclei (%) [1]: 85.68% and 82.29% | Population Hoechst High Intensity Objects (%) [1]: 0% | Population Membrane Permeable-Phenotype (%) [1]: 0.5% and 3.8% | Population Mitochondria Different-Phenotype (%) [1]: 0% and 8.86% | Population Mitotic Cells (%) [1]: 64.15% and 50% | Population Normal (%) [1]: 100% | Population Pyknosed Nuclei (%) [1]: 11.32% and 16.67% | Population Tubulin-Different-Phenotype (%) [1]: 1.5% and 1.9% | Total Cell Count [1]: 468 and 192 | Population Apoptotic (%) [2]: 35.61% and 27.88% | Population Fragmented Nuclei (%) [2]: 0.94% and 2.96% | Population Healthy Nuclei (%) [2]: 57.68% and 20% | Population Hoechst High Intensity Objects (%) [2]: 0% | Population Membrane Permeable-Phenotype (%) [2]: 28.26% and 22.22% | Population Mitotic Cells (%) [2]: 64.39% and 72.12% | Population Normal (%) [2]: 100% | Population Pyknosed Nuclei (%) [2]: 41.38% and 77.04% | Population Tubulin-Different-Phenotype (%) [2]: 85.87% and 88.89% | Total Cell Count [2]: 319 and 135 | Population Apoptotic (%) [3]: 37.5% and 39.02% | Population Fragmented Nuclei (%) [3]: 2.05% and 3.23% | Population Healthy Nuclei (%) [3]: 87.85% and 80.24% | Population Hoechst High Intensity Objects (%) [3]: 0% | Population Membrane Permeable-Phenotype (%) [3]: 0.18% and 2.01% | Population Mitochondria Different-Phenotype (%) [3]: 0.18% and 7.54% | Population Mitotic Cells (%) [3]: 62.5% and 60.98% | Population Normal (%) [3]: 100% | Population Pyknosed Nuclei (%) [3]: 10.09% and 16.53% | Population Tubulin-Different-Phenotype (%) [3]: 1.08% and 1.51% | Total Cell Count [3]: 634 and 248 | Population Apoptotic (%) [4]: 38.83% and 47.71% | Population Fragmented Nuclei (%) [4]: 2.56% and 6.16% | Population Healthy Nuclei (%) [4]: 49.23% and 19.18% | Population Hoechst High Intensity Objects (%) [4]: 0% and 0.68% | Population Membrane Permeable-Phenotype (%) [4]: 21.88% and 17.86% | Population Mitotic Cells (%) [4]: 61.17% and 52.29% | Population Normal (%) [4]: 100% and 99.32% | Population Pyknosed Nuclei (%) [4]: 48.21% and 74.66% | Population Tubulin-Different-Phenotype (%) [4]: 79.17% and 60.71% | Total Cell Count [4]: 390 and 147 | Population Apoptotic (%) [5]: 42.02% and 57.78% | Population Fragmented Nuclei (%) [5]: 2.39% and 2.74% | Population Healthy Nuclei (%) [5]: 86.66% and 84.93% | Population Hoechst High Intensity Objects (%) [5]: 0% | Population Membrane Permeable-Phenotype (%) [5]: 1.59% and 2.58% | Population Mitochondria Different-Phenotype (%) [5]: 0.11% and 7.74% | Population Mitotic Cells (%) [5]: 57.98% and 42.22% | Population Normal (%) [5]: 100% | Population Pyknosed Nuclei (%) [5]: 10.95% and 12.33% | Population Tubulin-Different-Phenotype (%) [5]: 2.23% and 3.55% | Total Cell Count [5]: 1087 and 365 | Population Apoptotic (%) [6]: 59.43% and 95.93% | Population Fragmented Nuclei (%) [6]: 1.36% and 2.17% | Population Hoechst High Intensity Objects (%) [6]: 0.68% and 0% | Population Normal (%) [6]: 99.32% and 100% | Population Pyknosed Nuclei (%) [6]: 55.33% and 89.13% | Population Tubulin-Different-Phenotype (%) [6]: 49.21% and 50%
